Data set [1] has as its system Rattus norvegicus. As to the kind of experiment: Inhibition of sucrose intake in Zucker fa/fa rat at 10 mg/kg, po after 4 hrs. Type of data set: functional. As to conditions: for inhibition in vivo at 10 mg/kg: Rattus norvegicus, Zucker, po, 4 h. An outline of the steps: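 Female Zucker fa/fa rats (10-12 weeks, 300-350 g) trained six consecutive days on 5% sucrose with food and water withdrawn; day 7 randomized (n=6), dosed orally 10 mg/kg in 0.5% carboxymethylcellulose (2 mL/kg), exposed to sucrose 1 h later for 4 h. Consumption measured; % inhibition vs vehicle control; one-way ANOVA with Dunnett's test.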

Data set [2] has as its target Cannabinoid receptor 2 (Homo sapiens, UniProt P34972). Briefly: Displacement of [3H]WIN-552122 from human recombinant CB2 receptor expressed in CHOK1 cells. Type of data set: cell-based, CHO-K1.
For data set [3], the target named is Cannabinoid receptor 1 (Homo sapiens, UniProt P21554). Briefly: biochemical. Type of data set: cell-based, HEK293.
Data set [4] concerns Rattus norvegicus. Briefly: Inhibition of body weight gain in Zucker fa/fa rat at 10 mg/kg, po. It counts as functional, organism-based. Also on record: dose 10 mg/kg. An outline of the steps:
(§1)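 Individually housed female obese Zucker fa/fa rats, groups of six, dosed orally daily 1 h before dark phase for 60 days; body weight recorded daily. Day 61 morning retro-orbital blood drawn and serum triglyceride measured by colorimetric kit. One-way ANOVA with Dunnett's test versus control.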

Data set [5] concerns Rattus norvegicus. Briefly: Reduction in serum triglyceride level in Zucker fa/fa rat at 10 mg/kg, po after 60 days. Also on record: dose 10 mg/kg. Type of data set: functional, organism-based. The method, boiled down: as §1
Data set [6] is described as follows: AUC (0 to infinity) in fasted Zucker fa/fa rat at 30 mg/kg, po. It counts as ADME, organism-based. Set-up: time infinity, dose 30 mg/kg, route oral. The following applies: plasma. The method, boiled down: (§2)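 Overnight-fasted female obese Zucker fa/fa rats (n=6), single 30 mg/kg oral dose as suspension in 0.5% carboxymethylcellulose sodium in water. Retro-orbital serial bleeds at 10, 20, 40 min and 1, 2, 4, 6, 8, 24, 48 h; plasma extracted liquid-liquid and quantified by LC-MS against spiked-matrix calibration with internal standard. Noncompartmental parameters computed.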

The nature of data set [7]: Cmax in fasted Zucker fa/fa rat at 30 mg/kg, po. It counts as ADME, organism-based. Also on record: dose 30 mg/kg, route oral. The following applies: in vivo. An outline of the steps:
as §2

The nature of data set [8]: Half life in fasted Zucker fa/fa rat at 30 mg/kg, po. Type of data set: ADME, organism-based. Also on record: dose 30 mg/kg, route oral. The following applies: in vivo. The method, boiled down: as §2
The nature of data set [9]: Drug concentration in fasted Zucker fa/fa rat plasma at 30 mg/kg, po after 3 hrs. It counts as ADME, organism-based. Set-up: dose 30 mg/kg, route oral. An outline of the steps: (§3)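 Female obese Zucker fa/fa rats (n=6), fasted, single oral 30 mg/kg in 0.5% carboxymethylcellulose; blood, brain and white adipose tissue taken at 3 h. Tissues saline-washed and homogenized in Tris buffer pH 7.4; plasma and homogenates liquid-liquid extracted and assayed by LC-MS (cyano column, ammonium acetate/TFA–acetonitrile 30:70). Values mean ± SEM.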

Data set [10] in a line: Drug concentration in fasted Zucker fa/fa rat white adipose tissue at 30 mg/kg, po after 3 hrs. Type of data set: ADME, organism-based. Also on record: dose 30 mg/kg, route oral. As to conditions: read-out: Drug uptake. An outline of the steps: as §3
Data set [11] can be described thus: Tmax in fasted Zucker fa/fa rat at 30 mg/kg, po. It counts as ADME, organism-based. Set-up: dose 30 mg/kg, route oral. The following applies: in vivo. The method, boiled down: as §2
Data set [12] in a line: Drug concentration in fasted Zucker fa/fa rat brain at 30 mg/kg, po after 3 hrs. It counts as ADME, organism-based. Set-up: dose 30 mg/kg, route oral. As to conditions: read-out: Drug uptake. An outline of the steps: as §3

Molecules are shown by their SMILES. Activity calls are given as the source filed them.

Chain of Cannabinoid receptor 2 (P34972 whole entry): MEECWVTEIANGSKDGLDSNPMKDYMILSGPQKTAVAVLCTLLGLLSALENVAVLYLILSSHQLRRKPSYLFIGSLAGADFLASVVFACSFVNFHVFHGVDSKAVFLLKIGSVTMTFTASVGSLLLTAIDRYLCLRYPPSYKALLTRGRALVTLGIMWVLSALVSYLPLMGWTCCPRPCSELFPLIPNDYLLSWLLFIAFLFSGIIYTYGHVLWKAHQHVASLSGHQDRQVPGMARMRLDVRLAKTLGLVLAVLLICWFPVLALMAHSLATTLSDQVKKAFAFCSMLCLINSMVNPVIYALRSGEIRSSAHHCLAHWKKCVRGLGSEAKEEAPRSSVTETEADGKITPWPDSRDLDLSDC
Chain of Cannabinoid receptor 1 (P21554 whole entry): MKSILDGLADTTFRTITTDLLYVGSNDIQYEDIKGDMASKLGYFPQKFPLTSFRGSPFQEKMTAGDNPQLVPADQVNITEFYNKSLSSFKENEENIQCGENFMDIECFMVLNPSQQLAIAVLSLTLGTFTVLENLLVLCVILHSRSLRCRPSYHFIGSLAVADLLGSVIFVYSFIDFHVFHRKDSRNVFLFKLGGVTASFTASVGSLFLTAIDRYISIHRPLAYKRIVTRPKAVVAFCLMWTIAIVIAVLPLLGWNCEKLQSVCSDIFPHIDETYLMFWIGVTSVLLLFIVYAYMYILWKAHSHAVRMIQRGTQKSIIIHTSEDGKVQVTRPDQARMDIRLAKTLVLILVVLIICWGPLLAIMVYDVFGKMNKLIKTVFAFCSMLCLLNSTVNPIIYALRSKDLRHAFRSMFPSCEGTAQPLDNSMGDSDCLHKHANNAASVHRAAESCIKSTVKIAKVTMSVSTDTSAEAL

As a reminder, the inhibition in vivo is the change of the read-out against control, counted positive when it falls. Higher therefore signals strong suppression. Consider `Cc1ccc(C2CC(C(=O)NN3CCOCC3)=NN2c2ccc(Cl)cc2Cl)s1` (configuration not stated), for which, in [1], the inhibition in vivo at 10 mg/kg amounted to 9.3%.

For `O=C(NN1CCOCC1)C1=NN(c2ccc(Cl)cc2Cl)C(c2cccs2)C1` (configuration not stated), the inhibition in vivo at 10 mg/kg in data set [1] was found to be 3%.

In data set [1], `O=C(NN1CCCCC1)C1=NN(c2ccc(Cl)cc2Cl)C(c2ccc(Cl)cc2)C1` (configuration not stated) had an inhibition in vivo at 10 mg/kg of 23.6%.

Turning to `CN1CCN(NC(=O)C2=NN(c3ccc(Cl)cc3Cl)C(c3ccc(Cl)cc3)C2)CC1` (configuration not stated), testing at 10 mg/kg in data set [1] gave an inhibition in vivo of 22.6%.

Consider `O=C(NN1CCOCC1)C1=NN(c2ccccc2)C(c2ccc(Cl)cc2)C1` (configuration not stated), for which, in data set [1], testing at 10 mg/kg gave an inhibition in vivo of 0.5%.

In [1], `O=C(NN1CCOCC1)C1=NN(c2ccccc2)C(c2ccccc2)C1` (configuration not stated) displayed an inhibition in vivo at 10 mg/kg of 11.9%.

Take `O=C(NN1CCOCC1)C1=NN(c2ccc(Cl)cc2Cl)C(c2ccccc2)C1` (configuration not stated): the inhibition in vivo at 10 mg/kg in data set [1] was determined as 31.9%.

For the compound `CCCCOc1ccc(C2CC(C(=O)NN3CCOCC3)=NN2c2ccc(Cl)cc2Cl)cc1` (configuration not stated), 10 mg/kg produced 18.1% inhibition in vivo in data set [1].

Take `O=C(NN1CCOCC1)C1=NN(c2ccc(Cl)cc2Cl)C(c2ccc3c(c2)OCO3)C1` (configuration not stated): in data set [1], 10 mg/kg produced 17% inhibition in vivo.

Regarding `O=C(NN1CCOCC1)C1=NN(c2ccc(Cl)cc2Cl)C(c2ccco2)C1` (configuration not stated), the inhibition in vivo at 10 mg/kg in data set [1] is 15.1%.

Compound `O=C(NN1CCOCC1)C1=NN(c2ccc(Cl)cc2Cl)C(c2ccc(Br)cc2)C1` (configuration not stated) registered an inhibition in vivo at 10 mg/kg in [1] of 24.2%.

Compound `O=C(NN1CC2CCCC2C1)C1=NN(c2ccc(Cl)cc2Cl)C(c2ccc(Cl)cc2)C1` (configuration not stated) had an inhibition in vivo at 10 mg/kg in data set [1] of 3.6%.

Turning to `O=C(NN1CCCCCC1)C1=NN(c2ccc(Cl)cc2Cl)C(c2ccc(Cl)cc2)C1` (configuration not stated), 10 mg/kg produced 8.4% inhibition in vivo in [1].

The compound `O=C(NN1CCCC1)C1=NN(c2ccc(Cl)cc2Cl)C(c2ccc(Cl)cc2)C1` (configuration not stated) had an inhibition in vivo at 10 mg/kg in [1] of 2.5%.

Usually Inhibition stands for the percentage by which the read-out fell short of the control. The low end stands for little suppression, the high end for strong suppression. As for `O=C(NN1CCOCC1)C1=NN(c2ccc(Cl)cc2Cl)C(c2ccc(Cl)cc2)C1.O=C(O)C(=O)O` (configuration not stated), the Inhibition in data set [1] was 20.4%.

Regarding `O=C(NN1CCOCC1)C1=NN(c2ccc(Cl)cc2Cl)C(c2ccc(Cl)s2)C1` (configuration not stated), the inhibition in vivo at 10 mg/kg in data set [1] is 16.7%.

Compound `O=C(NN1CCOCC1)C1=NN(c2ccc(Cl)cc2Cl)C(c2ccc(Cl)cc2)C1` (configuration not stated) came in with an Inhibition in data set [1] of 34.2%.

`O=C(NN1CCOCC1)C1=NN(c2ccc(Cl)cc2)C(c2ccc(Cl)cc2)C1` (configuration not stated) returned an inhibition in vivo at 10 mg/kg in [1] of 8.1%.

`O=C(NN1CCOCC1)C1=NN(c2ccc(Cl)cc2)C(c2ccccc2)C1` (configuration not stated) had an inhibition in vivo at 10 mg/kg in data set [1] of 5.6%.

In data set [1], `CCCCCc1ccc(C2CC(C(=O)NN3CCOCC3)=NN2c2ccc(Cl)cc2Cl)cc1` (configuration not stated) gave an inhibition in vivo at 10 mg/kg of 13.1%.

`COc1ccc(C2CC(C(=O)NN3CCOCC3)=NN2c2ccc(Cl)cc2Cl)cc1` (configuration not stated) showed an inhibition in vivo at 10 mg/kg in data set [1] of 9.4%.

Turning to `O=C(NN1CCOCC1)C1=NN(c2ccc(Cl)cc2Cl)C(c2cccnc2)C1` (configuration not stated), 10 mg/kg produced 4% inhibition in vivo in data set [1].

In data set [1], `CS(=O)(=O)O.O=C(NN1CCOCC1)C1=NN(c2ccc(Cl)cc2Cl)C(c2ccc(Cl)cc2)C1` (configuration not stated) showed an Inhibition of 19.2%.

The compound `Cl.O=C(NN1CCOCC1)C1=NN(c2ccc(Cl)cc2Cl)C(c2ccc(Cl)cc2)C1` (racemic; form 1) yielded an Inhibition in data set [1] (10 mg/kg) of 34.5%.

A word on the Ki: it is the dissociation constant of the complex between target and ligand, obtained from inhibition or displacement. Consider `O=C(NN1CCOCC1)C1=NN(c2ccc(Cl)cc2Cl)C(c2ccc(Cl)cc2)C1.O=S(=O)(O)O` (racemic; form 2), for which the Ki in data set [2] came to 21.7 µM; in data set [3], 0.334 µM. The same compound displayed an Inhibition in [1] (10 mg/kg) of 36.4%.

For the compound `O=C(NN1CCOCC1)C1=NN(c2ccc(Cl)cc2Cl)C(c2ccc(Cl)cc2)C1` (racemic; form 2), the result in data set [4] and in data set [5] was Active.

Regarding `Cl.O=C(NN1CCOCC1)C1=NN(c2ccc(Cl)cc2Cl)C(c2ccc(Cl)cc2)C1` (single isomer, unassigned; 27), the Inhibition in data set [1] (10 mg/kg) was 30.1%.

On to `O=C(NN1CCOCC1)C1=NN(c2ccc(Cl)cc2Cl)C(c2ccc(Cl)cc2)C1.O=S(=O)(O)O` (single isomer, unassigned; 28), for which the Ki in data set [2] was determined as 26.4 µM; in data set [3], 0.475 µM. The same compound yielded an Inhibition in data set [1] (10 mg/kg) of 15.4%.

In the case of `O=C(NN1CCOCC1)C1=NN(c2ccc(Cl)cc2Cl)C(c2ccc(Cl)cc2)C1` (single isomer, unassigned; 30), the result in [4] and in [5] was Active.

Compound `O=C(NN1CCOCC1)C1=NN(c2ccc(Cl)cc2Cl)C(c2ccc(Cl)cc2)C1.O=S(=O)(O)c1ccccc1` (single isomer, unassigned; 33) returned an Inhibition in data set [1] of 17.1%.

In data set [1] (10 mg/kg), `Cl.O=C(NN1CCOCC1)C1=NN(c2ccc(Cl)cc2Cl)C(c2ccc(Cl)cc2)C1` (stereo in doubt; 29) yielded an Inhibition of 42.2%.

As usually defined, the AUC(0-inf) is total exposure, with the tail of the curve extrapolated. Higher therefore signals high exposure. By Cmax is commonly meant the peak of the concentration-time curve. The term half-life denotes the time needed for the level to fall by half in the phase considered. The low end stands for fast loss, the high end for slow loss. The term Tmax denotes the time at which the peak concentration occurs. The compound `Cc1c(C(=O)NN2CCCCC2)nn(-c2ccc(Cl)cc2Cl)c1-c1ccc(Cl)cc1` [RIMONABANT] registered an AUC(0-inf) in data set [6] of 41200 ng·h/mL. The compound further gave a Cmax in [7] of 1920 ng/mL. Besides, the outcome in data set [4] and in data set [5] was Active. In addition, the half-life in [8] is 26.6 h. For the same compound, the concentration at 3 h in data set [9] turned out to be 400 ng/mL; in data set [10], 4250 ng/g; in data set [12] it was 450 ng/g. Also, the Tmax in [11] was found to be 2.6 h. Besides, the inhibition in vivo at 10 mg/kg in data set [1] was 36.7%.

Values taken from ChEMBL document CHEMBL1138302, “Diaryl dihydropyrazole-3-carboxamides with significant in vivo antiobesity activity related to CB1 receptor antagonism: synthesis, biological evaluation, and molecular modeling in the homology model” (J Med Chem, 2007).
